Measured values of several laboratories.
Matrix: plasma
Route: oral

Cn1cc(-c2ccc(S(=O)(=O)[C@@H]3C[C@@H](C(=O)NC4(C#N)CC4)N(C(=O)C4(C(F)(F)F)CC4)C3)c(C(F)(F)F)c2)cn1  AUC(0-inf) (human; 3 mg, single dose, fasted, healthy volunteers): 0.229 µg·h/mL
O=C(Nc1c(Cl)cncc1Cl)c1ccc(OC(F)F)c(OCC2CC2)c1  AUC(0-inf) (human; 0.25 mg, single dose, fasted): 0.0338 µg·h/mL
C[C@@]1(c2cc(NC(=O)c3ccc(C#N)cn3)ccc2F)C=CSC(N)=N1  AUC(0-inf) (human; 150 mg, single dose): 14.5 µg·h/mL
CO[C@H]1CC[C@H](N2C(=O)CNc3ncc(-c4ccc(C(C)(C)O)nc4)nc32)CC1  AUC(0-inf) (human; 45 mg, patients): 1.69 µg·h/mL
CCc1nc2c(C)cc(N3CCN(CC(=O)N4CC(O)C4)CC3)cn2c1N(C)c1nc(-c2ccc(F)cc2)c(C#N)s1  AUC(0-inf) (human; 300 mg, fed, healthy volunteers): 16.4 µg·h/mL
CC(C)(Sc1ccncc1-c1ccc(C#N)c2ccccc12)C(=O)O  AUC(0-inf) (male human; 20 mg, single dose, fasted, healthy volunteers): 0.54 µg·h/mL
CC(C)n1cc(C#N)c2cc(-n3cc(C(=O)O)cn3)ccc21  AUC(0-inf) (human; 10 mg, single dose, fasted, healthy volunteers): 1.77 µg·h/mL
COc1ccc([C@@H]2CN(C(=O)[C@@H](O)CO)C[C@@]2(C)[C@@H](C)O)cc1OC1CN(c2ccc(C)cn2)C1  AUC(0-inf) (human; 1.5 mg, single dose, healthy volunteers): 0.524 µg·h/mL
CC(C)(O)c1ccccc1-c1ccc2[nH]c(/C=C/c3ccc(C(F)(F)F)cc3)nc2c1  AUC(0-inf) (male human; 10 mg, single dose, fasted): 2.11 µg·h/mL
